# This is a sample that favours compounds with a hit; in the whole collection about 1.3% have one here.
# Tn7 DDE FP: inhibitors of Tn7 peptide binding to fibrin DD(E), primary screen, biochemical, fluorescence polarization, human fibrin, Tn7 probe; FP displacement of FITC-Tn7 peptide from fibrin DD(E); 0% = median of compound wells per plate; inhibition, % at 8.3 µM; actives 0.13% (n = 370,000);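 active means inhibition above the mean of compounds falling within the control limits plus 3 SD of them, cut at about 14% in these data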;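 further: 0% = plate median of compound wells and 100% = 10 µM Aha-Tn7 peptide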
# Target sequence (P02675 whole entry, looked up): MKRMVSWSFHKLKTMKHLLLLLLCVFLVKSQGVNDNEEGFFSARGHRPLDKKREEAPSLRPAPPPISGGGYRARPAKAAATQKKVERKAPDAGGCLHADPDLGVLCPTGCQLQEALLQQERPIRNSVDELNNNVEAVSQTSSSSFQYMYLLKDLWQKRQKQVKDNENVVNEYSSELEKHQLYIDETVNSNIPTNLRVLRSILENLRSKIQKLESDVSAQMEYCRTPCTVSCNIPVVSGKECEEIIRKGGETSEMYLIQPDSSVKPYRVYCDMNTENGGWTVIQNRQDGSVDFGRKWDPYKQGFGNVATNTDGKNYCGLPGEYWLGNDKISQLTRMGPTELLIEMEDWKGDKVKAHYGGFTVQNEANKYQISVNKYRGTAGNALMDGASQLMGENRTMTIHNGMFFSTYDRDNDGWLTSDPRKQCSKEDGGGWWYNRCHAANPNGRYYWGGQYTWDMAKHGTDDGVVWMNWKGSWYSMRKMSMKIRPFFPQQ
#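 Assay system: human fibrin DD(E). Input: DD(E) 2 µM final. Medium: Tris buffer with calcium and detergent, pH 7.8. Compound dosing: single point at 8.3 µM. Timing: 10 min plus 3 h, room temperature. Technique: fluorescence polarization of the labelled Tn7 tracer. Read-out: percent inhibition. Replicates: singlicate testing.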
# CRFR2-BP antag: antagonists of CRF-BP/CRF-R2 complex, primary screen, cell-based, HEK293, calcium dye fluorescence, uHTS; CRF-induced calcium fluorescence; inhibition, % at 11.8 µM; actives 0.59% (n = 350,000);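 active means inhibition of the ligand-induced calcium signal above about 50% at the single tested concentration, limit read from the data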
# CRFBP-R2 agonist: agonists of CRF-BP/CRF-R2 complex, primary screen, cell-based, HEK293, calcium dye fluorescence, uHTS. CRF-binding protein / CRF receptor 2 complex (human). calcium dye fluorescence (FLIPR); percent of saturating CRF peptide response. activation, % at 13.2 µM. actives 0.46% (n = 350,000). AID 588473, 2011;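 active means activation of at least 50%, plus an integration ratio under a set limit after plate pattern correction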;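 further: plate controls were neutral control wells without compound for no effect and CRF at EC100 for full effect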
# DDE Tn6 FP inh: inhibitors of Tn6 peptide binding to fibrin DD(E), primary screen, biochemical, fluorescence polarization, human fibrin, Tn6 probe | Fibrinogen beta chain (Homo sapiens), P02675 | Fibrin DD(E) TRITC-Tn6 fluorescence polarization displacement | inhibition, % at 8.3 µM | actives 0.21% (n = 370,000);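 active means inhibition above a per-campaign cutoff: mean of compounds within control limits plus 3 SD, cut at about 15% in these data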;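 further: 0% = median of all compound wells on the plate and 100% = blocking peptide control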
# An asterisk follows results filed as active; · = not tested or not shown.
SMILES,Tn7 DDE FP,CRFR2-BP antag,CRFBP-R2 agonist,DDE Tn6 FP inh
Cc1[nH]c2ccccc2c1C(=O)CN1CCCCC1C (stereo not given),0.1,19.2,74.4*,4.2
CC1CN(C(c2ccco2)c2sc3ncnn3c2O)CC(C)O1 (stereo not given),-7.2,82.0*,0.2,-9.4
Cc1ccc(-c2csc3nnc(SCC(=O)N4CCN(Cc5ccccc5)CC4)n23)cc1,-4.5,66.1*,-5.5,4.2
CCN(CC)c1ccc(C(=O)NNC(=O)CCl)cc1,7.4,3.3,-5.0,4.3
CCOC(=O)Cn1c(=O)oc2cc(S(=O)(=O)NC(C)(C)CC)ccc21,-3.6,89.2*,0.2,-1.1
Cc1ccc2c(c1)/C(=N/N1C(=O)c3ccccc3C1=O)C(=O)N2,-1.7,30.8,-2.1,-0.2
CCOC(=O)[C@]12CCCC3=C1N(CCC3)C(=O)[C@@H](CC(=O)NCc1cccc3ccccc13)C2,0.3,·,·,3.5
Cc1cccc(C(=O)Oc2ccc(/C=N/NC(=O)c3ccc(O)cc3)cc2)c1,-0.2,105.3*,2.9,11.6
CCOC(=O)c1cn(Cc2ccccc2)c(C(=O)OC(C)(C)C)c1O,0.7,-1.5,62.1*,4.3
CCOC(=O)[C@]12CCCC3=C1N(CCC3)C(=O)[C@@H](CC(=O)NCCCN1CCCC1=O)C2,-7.6,·,·,2.9
COC(=O)c1ccc(Cn2ccc3ccc(-c4ccc5ccn(C(=O)C6CCCCC6)c5c4)cc32)cc1,5.6,·,·,-3.4
Cc1cc(N2CCN(C(=O)Oc3ccc(-c4ccccc4)cn3)CC2)c2ccccc2n1,-4.9,·,·,-1.2
COc1ccc(CN2CCS(=O)(=O)CC2)cc1OC,-5.5,64.0*,5.1,1.6
CC(=O)Oc1ccc(C(=O)O)cc1OC(C)=O,0.6,16.0,2.3,-4.8
Cc1cccc(CCNC(=O)Cn2ncc3c2-c2cc(C)ccc2OC3)c1,-1.2,·,·,0.2
CC(C)OCc1c(C(=O)OC/C(O)=C(\C#N)c2nc3ccccc3[nH]2)oc2ccccc12,-0.1,62.3*,3.6,9.2
CCN1C(=O)/C(=C/c2ccc(N3CCCC3)cc2)NC1=S,-24.5,-302.3,257.9*,-5.4
CC(Oc1cccc(Cl)c1)C(=O)NNC(=O)c1cccnc1 (stereo not given),-2.9,67.7*,3.8,-3.4
CC(C)n1cc(/C=C/c2cc[n+](C)cc2)c2ccccc21,-46.2,-41.9,58.2*,-7.9
CN1C(=O)C(c2cn(C)c3ccccc23)(c2cn(C)c3ccccc23)c2ccccc21,-3.1,·,·,-2.7
COc1ccc(C2=CC(c3ccc(C)cc3)n3nnnc3N2)cc1 (stereo not given),·,-81.1,91.5*,·
Cc1ccccc1CNC(=O)Nc1cccs1,-0.2,53.0*,19.1,-0.5
CCN(CC)c1ccc(/C=C2\SC(N)=NC2=O)cc1,-5.1,-32.3,26.8,-10.4
CC(=O)c1sc(NC(=O)CCS(=O)(=O)c2ccc(Cl)cc2)nc1C,-1.5,61.8*,-1.1,5.4
CCN1C(=O)/C(=C/c2ccc(OCc3ccc(C(=O)O)cc3)c(Cl)c2)NC1=S,4.7,-5.3,11.2,-6.5
SMILES,Tn7 DDE FP,CRFR2-BP antag,CRFBP-R2 agonist,DDE Tn6 FP inh
CC12CCC(C(=O)NCc3ccccc3)(OC1=O)C2(C)C (stereo not given),5.4,-0.4,-1.5,-4.7
Cc1ccccc1C(=O)NNC(=S)NC(=O)c1cccs1,-0.7,41.4,98.8*,10.1
N#Cc1cc(C(=O)c2cc(F)ccc2O)cn(-c2nccs2)c1=O,-12.3,-416.0,341.4*,-6.1
CC(C)C[C@@H]1COc2cc(Br)ccc2S(=O)(=O)N1Cc1cn(Cc2ccc(F)cc2)nn1,2.3,·,·,4.0
O=C1/C(=C/c2ccc(O)c([N+](=O)[O-])c2)SC(=S)N1Cc1ccccc1,7.1,108.3*,8.4,1.4
COc1ccc(CN(CCN2CCOCC2)C(=O)c2ccccc2C)cc1OC,-0.3,·,·,4.2
O=C1c2cccc(NCCNCCO)c2C(=O)c2cccc(NCCNCCO)c21,8.8,-7.4,-2.3,47.9*
COc1ccccc1NC(=S)NCc1ccc2c(c1)cc(C)n2C,-1.2,-3.0,0.1,2.3
COC(=O)c1cccnc1-n1c(=O)c2cccnc2n(Cc2cccc([N+](=O)[O-])c2)c1=O,-4.7,1.2,0.0,-2.9
Cc1[nH]c2ccccc2c1C(=O)CN1CCC(C)CC1,-2.7,0.4,-0.4,3.1
CCC(C)N1C(=O)/C(=C/c2c(NCCCOC(C)C)nc3c(C)cccn3c2=O)SC1=S (stereo not given),-5.9,-121.9,59.2*,-4.6
CC1(c2nnnn2C2CCCCC2)CSCC(=O)N1CCc1ccc(O)cc1 (stereo not given),-2.6,·,·,-5.9
O=C(N/N=C/c1cc([N+](=O)[O-])cc(Br)c1O)C12CC3CCC(CC(C3)C1)C2,9.0,-30.2,117.1*,4.9
COc1ccc(-c2csc(NC(=O)c3ccccc3NS(=O)(=O)c3ccc(C)cc3)n2)cc1,-8.4,57.5*,10.4,-5.0
C[C@H]1[C@H](NC(=O)c2ccc(C(F)(F)F)cc2)CC[C@@]23CCCN2C(=O)CCC[C@@H]13,-3.9,·,·,-8.1
O=C1c2ccc(-c3ccc4c(c3)C(=O)N(CCCO)C4=O)cc2C(=O)N1CCCO,1.0,-0.2,-1.9,5.7
CCOc1cc(C)c(C(C)C)cc1S(=O)(=O)N1CC(C)OC(C)C1 (stereo not given),-5.0,0.6,3.0,-0.6
C=CCn1cc(/C=C/c2cc[n+](C)cc2)c2ccccc21,-48.6,-45.1,77.1*,-9.2
Cc1occc1-c1nnc(SCC(=O)Nc2ccc3ncccc3c2)n1-c1ccccc1,1.8,·,·,-0.5
O=C(CSc1nnc(C2COc3ccccc3O2)o1)N1CCCCC1 (stereo not given),3.9,10.8,0.1,-1.4
C[C@@H]1COc2cc(Br)ccc2S(=O)(=O)N1Cc1cn(Cc2ccc(Br)cc2)nn1,-6.6,·,·,-6.0
CCC(C)NC(=O)CSc1nc2ccccc2c(=O)n1CCCC(=O)NCC1CCCO1 (stereo not given),-7.3,50.7*,-4.3,-6.1
COC(=O)[C@]12C[C@H](CC(=O)NCC3CCCCC3)C(=O)N(Cc3ccccc3)C1=C[C@H](C(C)C)O[C@@H]2C1CC1,-5.7,·,·,-1.7
N#C/C(=C/c1ccc(-c2ccc(S(N)(=O)=O)cc2)o1)C(=O)Nc1ccccc1,-4.5,-57.9,8.2,-3.1
CC(C)C[C@H]1COc2cccc(F)c2S(=O)(=O)N1Cc1cn(Cc2ccco2)nn1,1.2,·,·,-4.1
CSc1ccccc1OCc1cc(C(=O)NCc2csc(C(C)C)n2)no1,7.6,104.8*,0.3,1.7

# Bioassay records as filed in PubChem BioAssay.
